From ChEMBL document CHEMBL1144233 (Bioorg Med Chem Lett, 2008)
Activity calls are given as the source filed them. No cut-off for these calls is given here.

Tests used:
[1] = target: Metabotropic glutamate receptor 1 (Rattus norvegicus) (UniProt P23385); test: (§1) Antagonist activity at rat mGluR1 expressed in Syrian golden hamster BHK cells assessed as […] of glutamate-induced calcium flux by fluorescence assay; format: functional, cell-based; set-up: scale not given: the % may be the effect or the level left
[2] = target: T1, Metabotropic glutamate receptor 4 (Homo sapiens, UniProt Q14833); test: Activity at human mGluR4 expressed in CHO cells assessed as fold potentiation of glutamate-induced calcium flux at 30 uM by fluorescence assay relative to control
Target sequence in this assay (Q14833 whole entry, looked up): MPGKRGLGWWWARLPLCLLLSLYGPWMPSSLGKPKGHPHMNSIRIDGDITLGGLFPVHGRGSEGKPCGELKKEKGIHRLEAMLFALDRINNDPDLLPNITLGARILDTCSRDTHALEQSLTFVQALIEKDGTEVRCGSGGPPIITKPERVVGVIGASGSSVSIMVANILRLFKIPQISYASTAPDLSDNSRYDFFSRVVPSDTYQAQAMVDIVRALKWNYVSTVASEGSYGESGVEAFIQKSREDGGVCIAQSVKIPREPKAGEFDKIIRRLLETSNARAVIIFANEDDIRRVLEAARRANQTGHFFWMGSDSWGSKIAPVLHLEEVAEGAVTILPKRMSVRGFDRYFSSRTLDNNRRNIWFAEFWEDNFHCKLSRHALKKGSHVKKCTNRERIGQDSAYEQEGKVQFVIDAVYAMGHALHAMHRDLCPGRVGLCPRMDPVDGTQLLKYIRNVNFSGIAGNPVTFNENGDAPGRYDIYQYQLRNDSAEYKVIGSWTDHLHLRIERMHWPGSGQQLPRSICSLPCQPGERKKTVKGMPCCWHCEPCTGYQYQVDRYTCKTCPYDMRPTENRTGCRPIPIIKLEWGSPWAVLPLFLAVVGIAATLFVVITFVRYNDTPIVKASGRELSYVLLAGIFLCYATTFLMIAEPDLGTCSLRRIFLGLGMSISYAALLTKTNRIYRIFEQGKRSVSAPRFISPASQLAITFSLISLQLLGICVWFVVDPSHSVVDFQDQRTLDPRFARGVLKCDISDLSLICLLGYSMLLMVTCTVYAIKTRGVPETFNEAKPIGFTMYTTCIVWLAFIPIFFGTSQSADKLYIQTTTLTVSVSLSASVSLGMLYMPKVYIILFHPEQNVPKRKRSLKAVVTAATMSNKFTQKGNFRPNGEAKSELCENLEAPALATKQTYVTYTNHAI

[3] = target: Metabotropic glutamate receptor 1 (Rattus norvegicus, UniProt P23385); test: as §1; format: functional, cell-based
[4] = target: T1, Metabotropic glutamate receptor 4; test: Activity at human mGluR4 expressed in CHO coexpressing Gqi5 assessed as potentiation of glutamate-induced calcium flux by fluorescence assay; format: functional
How it was run: (§2)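 CHO cells stably co-expressing human mGluR4 and chimeric Gqi5, plated 30,000 cells/well in assay medium (DMEM, 10% dialyzed FBS, 20 mM HEPES) and grown overnight at 37 °C, 5% CO₂. Loaded with 1 µM Fluo-4AM in HBSS/20 mM HEPES/2.5 mM probenecid for 45 min at 37 °C.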
Target sequence in this assay (Q14833 whole entry): as the sequence (Q14833 whole entry, looked up) above

[5] = target: T1, Metabotropic glutamate receptor 4; test: Activity at human mGluR4 expressed in CHO coexpressing Gqi5 assessed as potentiation of calcium flux by fluorescence assay in absence of glutamate; format: functional; how it was run: as §2
Target sequence in this assay (Q14833 whole entry): as the sequence (Q14833 whole entry, looked up) above

Sequence of Metabotropic glutamate receptor 1 (Rattus norvegicus) (P23385 19-1199 limits assumed): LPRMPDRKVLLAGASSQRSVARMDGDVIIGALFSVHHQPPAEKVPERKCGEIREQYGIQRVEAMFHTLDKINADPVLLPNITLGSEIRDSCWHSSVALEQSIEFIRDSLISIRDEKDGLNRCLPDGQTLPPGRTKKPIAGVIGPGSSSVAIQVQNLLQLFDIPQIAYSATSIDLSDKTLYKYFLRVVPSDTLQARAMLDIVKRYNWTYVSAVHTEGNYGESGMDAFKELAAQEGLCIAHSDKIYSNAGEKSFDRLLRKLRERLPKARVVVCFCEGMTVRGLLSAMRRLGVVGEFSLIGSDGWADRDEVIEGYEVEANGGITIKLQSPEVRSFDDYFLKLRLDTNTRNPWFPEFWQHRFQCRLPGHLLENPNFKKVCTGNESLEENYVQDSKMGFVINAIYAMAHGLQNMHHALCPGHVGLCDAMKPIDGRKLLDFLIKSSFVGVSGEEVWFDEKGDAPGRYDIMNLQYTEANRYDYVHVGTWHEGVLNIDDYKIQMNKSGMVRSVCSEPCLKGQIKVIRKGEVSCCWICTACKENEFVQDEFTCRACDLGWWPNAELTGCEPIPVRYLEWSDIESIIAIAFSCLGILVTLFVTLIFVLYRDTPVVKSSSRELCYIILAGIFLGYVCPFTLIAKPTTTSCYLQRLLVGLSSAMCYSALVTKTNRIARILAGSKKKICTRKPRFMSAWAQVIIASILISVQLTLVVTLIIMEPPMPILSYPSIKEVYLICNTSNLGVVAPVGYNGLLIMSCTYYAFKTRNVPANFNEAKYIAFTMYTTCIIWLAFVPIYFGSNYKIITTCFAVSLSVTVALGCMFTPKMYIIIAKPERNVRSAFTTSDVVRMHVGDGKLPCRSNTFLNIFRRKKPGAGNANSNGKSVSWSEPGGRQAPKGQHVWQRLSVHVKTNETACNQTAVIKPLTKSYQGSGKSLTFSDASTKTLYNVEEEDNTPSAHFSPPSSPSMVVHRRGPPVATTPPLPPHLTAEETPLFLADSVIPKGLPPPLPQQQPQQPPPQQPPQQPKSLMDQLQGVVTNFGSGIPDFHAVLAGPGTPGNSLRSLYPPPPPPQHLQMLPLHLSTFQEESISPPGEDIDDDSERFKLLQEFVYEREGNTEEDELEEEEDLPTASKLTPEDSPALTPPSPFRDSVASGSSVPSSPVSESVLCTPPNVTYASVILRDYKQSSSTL
Sequence of Metabotropic glutamate receptor 1 (P23385 whole entry): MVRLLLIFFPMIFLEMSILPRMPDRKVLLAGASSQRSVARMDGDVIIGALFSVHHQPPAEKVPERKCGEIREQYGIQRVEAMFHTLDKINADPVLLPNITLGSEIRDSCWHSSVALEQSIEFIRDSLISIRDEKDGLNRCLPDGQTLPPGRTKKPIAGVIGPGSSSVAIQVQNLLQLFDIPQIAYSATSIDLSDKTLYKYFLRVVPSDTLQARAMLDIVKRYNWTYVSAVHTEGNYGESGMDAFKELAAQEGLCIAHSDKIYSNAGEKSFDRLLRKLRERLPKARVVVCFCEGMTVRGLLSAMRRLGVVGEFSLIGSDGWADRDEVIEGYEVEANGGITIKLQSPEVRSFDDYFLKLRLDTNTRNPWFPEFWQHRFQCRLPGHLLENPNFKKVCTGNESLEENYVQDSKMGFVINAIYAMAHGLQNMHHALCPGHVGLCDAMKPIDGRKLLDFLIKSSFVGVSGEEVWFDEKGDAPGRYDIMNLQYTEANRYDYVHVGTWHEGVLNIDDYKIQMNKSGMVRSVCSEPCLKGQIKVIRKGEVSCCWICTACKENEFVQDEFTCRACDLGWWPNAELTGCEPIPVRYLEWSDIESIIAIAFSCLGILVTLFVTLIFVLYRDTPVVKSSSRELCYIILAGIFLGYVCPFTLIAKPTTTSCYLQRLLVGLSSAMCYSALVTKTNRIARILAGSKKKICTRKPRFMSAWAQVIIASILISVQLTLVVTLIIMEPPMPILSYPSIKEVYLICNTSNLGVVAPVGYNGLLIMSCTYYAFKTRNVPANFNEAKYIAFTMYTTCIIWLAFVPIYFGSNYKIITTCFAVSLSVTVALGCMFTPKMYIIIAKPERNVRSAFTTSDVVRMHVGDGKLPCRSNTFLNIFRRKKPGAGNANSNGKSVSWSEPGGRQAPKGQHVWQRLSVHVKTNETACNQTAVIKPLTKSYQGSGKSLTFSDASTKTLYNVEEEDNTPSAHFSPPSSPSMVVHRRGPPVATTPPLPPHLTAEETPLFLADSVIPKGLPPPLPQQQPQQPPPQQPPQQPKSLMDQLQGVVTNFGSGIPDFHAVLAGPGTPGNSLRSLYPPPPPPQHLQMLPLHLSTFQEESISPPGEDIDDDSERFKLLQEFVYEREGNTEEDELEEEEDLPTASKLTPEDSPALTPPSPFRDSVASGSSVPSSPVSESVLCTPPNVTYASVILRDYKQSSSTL

Compound | fold change (FC) [2] | further results
O=C(Nc1ccccc1)[C@]12C[C@H]1/C(=N\O)c1ccccc1O2 |  | Activity [1]: 30%
Cc1ccc(-n2ncc3c(N4CC(C)OC(C)C4)ncnc32)c(C)c1 (centres undefined) | 3.5 | 
Cc1ccc(-n2ncc3c(N4CCC(n5c(=O)[nH]c6ccccc65)CC4)ncnc32)c(C)c1 | 2.4 | 
Cc1ccc(-n2ncc3c(N4CCCC(C(F)(F)F)C4)ncnc32)c(C)c1 (centres undefined) | 9.9 | 
CC1CCCN(c2ncnc3c2cnn3-c2ccccc2Cl)C1 (centres undefined) | 2.7 | 
Cc1ccc(-n2ncc3c(N4CCCC(C)C4)ncnc32)c(C)c1 (centres undefined) | 11.8 | IC50 [3]: 2.6 µM; EC50 [4]: 4.6 µM; Activity [5]: inactive
